Assay results collected from several papers.
Protocols differ between the studies behind these lines.
Target: Dual specificity tyrosine-phosphorylation-regulated kinase 1A (DYRK1A, Homo sapiens, UniProt Q13627)

SMILES	read-out	action	method	tested at	endpoint	result
Cc1nn(C)cc1-c1nc2c(N3CCN(Cc4ccc(Cl)cc4)CC3)c(Cl)cnc2[nH]1	binding		competition with immobilised ligand	1 µM	remaining binding	82%
COc1ncccc1-c1cnn2ccc(N3CCN(C(=O)OC(C)C)CC3)nc12	binding		competition with immobilised ligand	1 µM	remaining binding	95%
CC(C)(C)c1cc(C=C(C#N)C#N)cc(Br)c1O	enzyme activity	inhibitor		0.5 µM	remaining activity	95.4%
Nc1ncc(-c2nc(N3CCOCC3)nc(N3CCOCC3)n2)c(C(F)F)n1	cell-free assay		competition with immobilised ligand	10 µM	remaining binding	48%
N#CC1(c2ccccn2)CCN(Cc2cc(C(=O)O)c(=O)n3ccccc23)CC1	cell-free assay		competition with immobilised ligand	1 µM	remaining binding	97%
Cn1cc(-c2cccc(N3CCc4c(sc5c4CC(C)(C)C5)C3=O)c2CO)cc(Nc2ccncn2)c1=O	enzyme activity	inhibitor		1 µM	inhibition	5%
COc1cc(Nc2ncc(F)c(Nc3ccc4c(n3)NC(=O)C(C)(C)O4)n2)cc(OC)c1OC	binding		competition with immobilised ligand	10 µM	inhibition	91%
O=c1[nH]c2ccccc2n1C1CCN(Cc2ccc(-c3[nH]c4cc5ncnc5cc4nc3-c3ccccc3)cc2)CC1	cell-free assay			0.5 µM	remaining signal	101%
Cn1cc(-c2cc(F)cc(N3CCn4c(cc5c4CCCC5)C3=O)c2CO)cc(Nc2ccc(N3CCN(C4COC4)CC3)cn2)c1=O	enzyme activity	inhibitor		0.1 µM	inhibition	4%
Cn1cncc1[C@](O)(COc1ccc(C#N)cc1-c1ccc(OC(F)(F)F)cc1)c1ccc(C#N)cc1	cell-free assay		competition with immobilised ligand	1 µM	remaining binding	81%
